Results pooled from the literature.
Protocols differ between the studies behind these lines.
Target: Cytoplasmic tyrosine-protein kinase BMX (BMX, Homo sapiens, UniProt P51813)
Read-out: enzyme activity
Mode: inhibitor
Sequence (P51813 1-675, as in one of the studies): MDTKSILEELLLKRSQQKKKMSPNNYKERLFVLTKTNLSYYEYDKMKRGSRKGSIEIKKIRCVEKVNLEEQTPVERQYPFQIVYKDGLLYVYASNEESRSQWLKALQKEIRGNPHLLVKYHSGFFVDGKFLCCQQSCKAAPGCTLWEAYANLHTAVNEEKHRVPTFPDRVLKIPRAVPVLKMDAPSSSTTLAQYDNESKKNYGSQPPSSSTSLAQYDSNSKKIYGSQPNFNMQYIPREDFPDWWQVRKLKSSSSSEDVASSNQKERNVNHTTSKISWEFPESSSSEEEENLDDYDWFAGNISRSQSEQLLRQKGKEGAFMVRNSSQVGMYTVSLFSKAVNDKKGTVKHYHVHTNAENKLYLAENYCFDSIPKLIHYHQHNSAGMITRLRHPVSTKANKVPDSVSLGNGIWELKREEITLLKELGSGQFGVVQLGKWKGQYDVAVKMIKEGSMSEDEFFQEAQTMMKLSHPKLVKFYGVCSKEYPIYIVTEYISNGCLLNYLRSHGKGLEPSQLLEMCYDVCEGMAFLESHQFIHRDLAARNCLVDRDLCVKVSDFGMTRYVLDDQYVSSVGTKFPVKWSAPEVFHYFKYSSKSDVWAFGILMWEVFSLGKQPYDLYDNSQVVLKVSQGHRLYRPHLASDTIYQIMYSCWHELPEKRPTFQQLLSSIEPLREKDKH

SMILES	test	setting	remaining activity
Nc1ncnc2occ(-c3ccc(NC(=O)Nc4cc(C(F)(F)F)ccc4F)cc3)c12	–	20 µM	0.5%
COc1cc(Cl)c(C(=O)N[C@@H](CN[C@H]2CC[C@@H](N)CC2)Cc2ccc(C#N)cc2)cc1-c1ccc(CN[C@H](C)c2ccc(C)cc2)o1	–	1 µM	72%
CCCOc1ccc(OC)c(F)c1C(=O)c1ccc(C(=O)N[C@@H]2CNC[C@H]2NC(=O)c2ccc3[nH]ncc3c2)cc1	–	10 µM	87%
CCN(CC)c1ccc(C2=NNC(=O)CC2C)cc1[N+](=O)[O-] (stereo not drawn)	–	10 µM	96%
COc1ccc(C(=O)Nc2sc3c(c2C(N)=O)CCCC3)cc1OC	–	0.5 µM	89.8%
Cc1sc(C(=O)NC2COC2)cc1-n1cc(NC(=O)Nc2c(F)cccc2Cl)cn1	–	10 µM	92.9%
CC(C)(O)[C@H]1CC[C@H](Nc2ccc3ncc(-c4cccc(C(F)(F)F)c4)n3n2)CC1	–	1 µM	71.5%
CC(C)(C)c1nc(-c2cccc(NS(=O)(=O)c3c(F)cccc3F)c2F)c(-c2ccnc(N)n2)s1	radiometric	1 µM	75%
COc1cc2ncc(-c3ccccc3)nc2cc1OC	–	0.5 µM	92.2%
Cc1ccc(C(=O)Nc2ccc(CN3CCN(C)CC3)c(C(F)(F)F)c2)cc1C#Cc1cnc2cccnn12	–	23.5 nM	47%
CC(C)(C)c1nc2c(s1)c1nc(N)ncc1c1ccc(NS(=O)(=O)c3c(F)cccc3F)c(F)c12	radiometric	1 µM	87%
O=C(O)c1ccc2c3c1cccc3c(=O)n1c3ccccc3nc21	–	0.5 µM	96.4%
O=C(Nc1cnn(-c2csc(C(=O)NC3COC3)c2)c1)Nc1c(F)cccc1Cl	–	5 µM	96.8%
CCN(CC)CCNC(=O)c1c(C)[nH]c(/C=C2\C(=O)Nc3ccc(Cl)cc32)c1C	–	0.5 µM	99.3%
Cc1cnc(NC2CCOCC2)nc1-n1cnc(C(=O)NC(CN)c2cc(F)cc(Cl)c2)c1 (stereo not drawn)	radiometric	1 µM	117%
